Assay outcomes deposited in PubChem by several laboratories.
CHOP inhibitor = inhibitors of CHOP induction in ER stress response. 220,000 compounds, 3.8% hits. inhibition, % at 10 µM. CHO-K1 CHOP-promoter luciferase, tunicamycin-induced, 15-18 h;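 active means compounds that reduced the stress-induced luciferase reporter signal by more than about 70% of percent inhibition, limit read from the data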
UPR CHOP act = activators of apoptotic arm of unfolded protein response (CHOP) | 330,000 compounds, 0.34% hits | activation, % at 10 µM | AID 449763 | CHO-CHOP luciferase reporter, UPR activation, luminescence; percent of tunicamycin response over DMSO baseline;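 active means at 10 µM dose, activation of 40% or more, normalized to positive control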
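Material: CHO-CHOP cells, stable luciferase reporter of PERK-eIF2a-CHOP signalling; quantity: 500 reporter cells seeded per well; buffer or medium: F12 medium containing 10% fetal bovine serum; compound: one dose, 10 µM in 0.5% DMSO; incubation: 6 h compound treatment, 37 °C; measured by: Steady-Glo luciferase luminescence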
UPR XBP1 act = adaptive UPR (XBP1) activation. CHO-XBP1 luciferase reporter, IRE1-XBP1 UPR activation, luminescence; percent of tunicamycin response, DMSO as zero. activation, % at 20 µM. 330,000 compounds, 0.33% hits. AID 463104;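 active means versus positive control, 20 µM dose yields 30% or more activation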
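Material: CHO cell line with stable XBP1 luciferase reporter; schedule: 16-18 h cell attachment at 37 °C, then 6 h compound exposure; signal: glow luminescence from Steady-Glo reagent; medium: serum-containing F12 medium, 10% FBS; benchmarks: tunicamycin 10 µg/mL and vehicle-only wells; read-out: percent activation relative to tunicamycin reference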
TLR4 MyD88 comp = blocks binding of human TLR4 to MyD88; O00206+Q99836; HeLa CL3-4 TLR4/MyD88 BLA complementation, FRET ratio; inhibition, % at 8.4 µM; 200,000 compounds, 0.18% hits; AID 861; in the data active means inhibition above about 25%
Target sequence (O00206 whole entry, looked up): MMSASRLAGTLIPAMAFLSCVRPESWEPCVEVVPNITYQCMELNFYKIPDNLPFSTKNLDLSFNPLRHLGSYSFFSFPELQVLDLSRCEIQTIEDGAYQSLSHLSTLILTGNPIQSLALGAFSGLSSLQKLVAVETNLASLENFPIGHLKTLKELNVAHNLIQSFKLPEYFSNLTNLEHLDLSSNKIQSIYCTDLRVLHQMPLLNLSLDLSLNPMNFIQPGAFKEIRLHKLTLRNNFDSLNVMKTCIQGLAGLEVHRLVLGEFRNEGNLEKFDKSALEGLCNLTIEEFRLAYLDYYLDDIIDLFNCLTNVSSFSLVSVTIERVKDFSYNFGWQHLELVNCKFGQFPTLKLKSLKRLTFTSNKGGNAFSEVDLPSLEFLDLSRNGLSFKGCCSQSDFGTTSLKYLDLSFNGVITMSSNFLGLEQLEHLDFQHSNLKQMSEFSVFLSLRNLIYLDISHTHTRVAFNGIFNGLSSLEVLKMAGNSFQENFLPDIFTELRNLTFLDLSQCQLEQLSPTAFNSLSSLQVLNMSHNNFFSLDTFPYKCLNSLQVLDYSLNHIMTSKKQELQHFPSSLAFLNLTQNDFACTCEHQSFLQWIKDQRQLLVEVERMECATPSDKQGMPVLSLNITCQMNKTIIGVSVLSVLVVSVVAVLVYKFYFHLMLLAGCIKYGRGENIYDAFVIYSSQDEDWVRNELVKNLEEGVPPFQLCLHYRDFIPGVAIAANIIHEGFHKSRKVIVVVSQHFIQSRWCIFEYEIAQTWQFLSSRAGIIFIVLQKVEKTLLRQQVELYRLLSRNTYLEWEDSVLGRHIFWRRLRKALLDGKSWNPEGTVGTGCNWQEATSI
Target sequence (Q99836 whole entry, looked up): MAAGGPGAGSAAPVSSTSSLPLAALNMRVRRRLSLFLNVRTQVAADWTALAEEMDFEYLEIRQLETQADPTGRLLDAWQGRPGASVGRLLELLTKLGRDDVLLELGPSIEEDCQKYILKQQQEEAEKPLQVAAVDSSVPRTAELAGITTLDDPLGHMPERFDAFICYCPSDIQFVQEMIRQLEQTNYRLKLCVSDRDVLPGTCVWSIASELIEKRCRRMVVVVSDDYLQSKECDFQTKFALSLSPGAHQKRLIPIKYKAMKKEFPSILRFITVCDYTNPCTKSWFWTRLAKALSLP
NOD2-RIPK2 inh = blocks binding of human NOD2 to RIPK2; AID 624267; CHO BLA complementation NOD2-RIPK2, CCF4 ratio; inhibition, % at 4.98 µM; O43353; 360,000 compounds, 0.38% hits; in the data active means inhibition above about 21%
TLR9-MyD88 inh = TLR9-MyD88 interaction inhibition. AID 504734. Q9NR96+Q99836. CHO BLA complementation TLR9-MyD88, CCF4 FRET ratio. 340,000 compounds, 0.21% hits. inhibition, % at 4.98 µM;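 active means inhibition above the mean over all tested compounds plus 3 SD, cut at about 21% in these data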
A number is an active result; i = inactive; nt = no result given. Many of the other results were omitted from the sample, so hits are more common in it than they were.

SMILES | CHOP inhibitor | UPR CHOP act | UPR XBP1 act | TLR4 MyD88 comp | NOD2-RIPK2 inh | TLR9-MyD88 inh
COC(=O)Nc1ccc2ccc3c(NC(=O)OC)ccc4ccc1c2c43 | nt | nt | nt | nt | i | i
Cc1ccc(S(=O)(=O)NCCC(=O)N2CCN(Cc3ccccc3)CC2)cc1 | 82 | i | i | i | i | i
CCCn1c(SCC(=O)Nc2nc3c(s2)CCCC3)nc2c1c(=O)n(C)c(=O)n2C | 71.3 | i | i | i | i | i
OC(CN1CCN(c2ccccn2)CC1)Cn1c2ccccc2c2ccccc21 (stereo not given) | 72 | i | i | i | i | i
Cc1ccccc1N1CCN(c2ncnc3c2cnn3Cc2ccc(Cl)cc2)CC1 | i | i | i | i | i | i
COC(=O)CSc1nc(Cc2ccccc2)nc2ccccc12 | i | i | i | i | i | i
CC(O)CNc1nc2c(c(=O)n(Cc3ccc(Cl)cc3)c(=O)n2C)n1C (stereo not given) | nt | i | i | nt | i | i
CCCn1c(CN(Cc2ccccc2)Cc2ccccc2)nc2c1c(=O)n(C)c(=O)n2C | 92.4 | i | i | i | i | i
CCOC(=O)Cc1csc(NC(=O)CSc2nnc(-c3ccc(C)cc3)o2)n1 | 78 | i | i | i | i | i
CCN1CCN(Cc2ccc(NC(=O)c3cc(NC(=O)c4ccc5n[nH]nc5c4)cc(OC)c3)cc2C(F)(F)F)CC1 | i | i | i | nt | i | i
CCc1nnc(NC(=O)Cn2c(=O)oc3ccccc32)s1 | i | i | i | i | i | i
C#CCNC(=O)C[C@@H]1C[C@@]2(C(=O)OC)CCCCC=C2N(Cc2ccc(Cl)cc2Cl)C1=O | nt | nt | nt | nt | i | nt
O=C(Nc1ccc(N2CCCCC2)cc1)c1ccccn1 | 94 | i | i | i | i | i
CCOC(=O)C(=CNc1ccc2c(c1)nnn2-c1ccc(Cl)cc1)C(=O)OCC | 79 | i | i | i | i | i
CC(=O)CSc1nc2cc3c(cc2cc1C#N)OCCO3 | i | i | i | i | i | i
CCc1nc2ccc(C(=O)NCCCn3ccnc3)cn2c1N(C)Cc1ccc(Cl)cc1 | nt | nt | nt | nt | i | nt
Cc1nc2cc(-c3ccccc3)nn2c(C)c1CCC(=O)N1CCN(c2ccccn2)CC1 | 71 | nt | nt | i | nt | nt
CCOc1ccc(NC(=O)COC(=O)C2(C)CC2(Cl)Cl)c([N+](=O)[O-])c1 (stereo not given) | 97 | i | i | i | i | i
Cc1nn(C(=O)c2ccco2)c(C)c1Sc1ccc(Cl)cc1 | 73 | i | i | i | i | i
C[C@H]1CN([C@@H](C)CO)C(=O)CCCn2nncc2CO[C@@H]1CN(C)C(=O)Nc1cccc2ccccc12 | nt | nt | nt | nt | i | i
CO/N=C/c1ccc(Sc2ccc(C)cc2)c([N+](=O)[O-])c1 | i | i | i | i | i | i
COC(=O)c1cccc(NC(=O)CN2CCOCC2)c1 | 72 | i | i | i | i | i
S=C(NCCSCc1ccc(Cl)cc1)Nc1ccccc1 | 80.3 | i | i | i | i | i
COc1cccc(CC2(CO)CCCN(Cc3c(C)cc(C)cc3-n3cccn3)C2)c1 (stereo not given) | i | i | i | i | i | i
Cc1ccc(S(=O)(=O)CCC(=O)Nc2cc(C)on2)cc1 | nt | nt | nt | nt | i | i
SMILES | CHOP inhibitor | UPR CHOP act | UPR XBP1 act | TLR4 MyD88 comp | NOD2-RIPK2 inh | TLR9-MyD88 inh
CCOCCn1c(SCc2ccc(C)cc2)nc2c1c(=O)[nH]c(=O)n2C | i | i | i | i | i | i
S=c1[nH]nc(C2CCCCC2)n1/N=C/c1ccccc1 | nt | i | i | nt | i | i
N#C/C(=C\Nc1ccc2c(c1)OCCO2)c1nc2ccccc2[nH]1 | 74 | i | i | i | i | i
O=c1[nH]c(C(F)(F)C(F)(F)C(F)(F)F)no1 | nt | nt | nt | nt | i | i
Cc1[nH]c2ccccc2c1-c1nc(-c2ccc(Cl)cc2)nnc1-c1ccccc1 | 76 | i | i | i | nt | nt
CCOCCn1c(=NC(=O)c2cc(Cl)sc2Cl)sc2cc(S(N)(=O)=O)ccc21 | 90.4 | i | i | i | nt | nt
C[C@H]1CN([C@@H](C)CO)C(=O)CCCn2nncc2CO[C@@H]1CN(C)Cc1ccc(Cl)c(Cl)c1 | nt | nt | nt | nt | i | i
